Test results from publication PMC7335720 (Saudi Pharmaceutical Journal : SPJ, 2020).

Assay: Pharmacokinetic study after single oral dose in rabbits
Type: in vivo
Details: male, rabbit, plasma, 2.58 mg/kg
How it was run: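 Twelve healthy fasted male rabbits (≈1.5 kg), 12 h fast, two groups. Single oral dose suspended in CMC: 2.58 mg/kg parent drug, or 6.45 mg/kg conjugate (2.58 mg/kg drug-equivalent). Water after 1 h. Plasma deproteinised with acetonitrile and filtered, then HPLC-UV at 248 nm (acetonitrile:water 50:50, isocratic, 1 mL/min) against a 1–50 μg/mL standard curve. AUC by linear trapezoidal method.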

AUC(0-inf): 190 ± 4 µg·h/mL | Cmax: 37300 ng/mL | half-life: 4.6 ± 0.19 h | k el: 4.17e-05 s⁻¹
Compound: CC(C(=O)O)c1ccc(-c2ccccc2)c(F)c1 (stereo not shown) [Standard FLB, 2-(3-fluoro-4-phenylphenyl)propionic acid]
